High-throughput results as filed in PubChem.
UCH37 inh = inhibitors of human deubiquitinating enzyme UCH37; Q9Y5K5; purified proteasome/UCH37, Ub-AMC cleavage fluorescence; inhibition, % (test concentration not listed); 330,000 compounds, 0.33% hits;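 active = mean inhibition over replicate wells above about 20%, limit read from the data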;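 also: 0% = compound-free wells with enzyme and 100% = wells lacking proteasome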
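Schedule: 30 min plus 25 min, room temperature / Material: human UCH37 within purified proteasomes / Technique: AMC fluorescence intensity at 355/460 nm / Buffer or medium: pH 7.4 Tris-HCl (50 mM) with ovalbumin, ATP-MgCl2, DTT / Controls: wells without proteasome as full block, compound-free enzyme plus substrate as uninhibited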
CASP6 VEID inh = blocks human caspase-6 cleavage activity; P55212; purified caspase-6, Z-VEID-R110 cleavage fluorescence; inhibition, % at 12.5 µM; 350,000 compounds, 0.53% hits;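 active = mean inhibition across replicates at least about 35%, with every replicate also reaching that limit, limit read from the data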;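 also: 0% = median of neutral control wells and 100% = no fluorescence left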
TDP2 absorb = blocks human TDP2 phosphodiesterase activity; O95551; recombinant TDP2, T5PNP hydrolysis, p-nitrophenol absorbance 415 nm; inhibition, % at 12.8 µM; 370,000 compounds, 0.34% hits; AID 720702;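 active = inhibition above the mean of all tested compounds plus 3 SD, set per campaign, cut at about 25% in these data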;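 also: 0% = DMSO with enzyme and 100% = buffer with substrate but no TDP2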
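Test system: Human TDP2 enzyme | Reagent: 5 mM T5PNP | Compound dosing: 12.8 µM single point, 1% DMSO | Incubation: Enzyme reaction with compound for 2 h at 37 °C | Technique: p-Nitrophenol epi absorbance | Read-out: % inhibition relative to enzyme-containing and enzyme-free wells | Benchmarks: High control without enzyme, low control DMSO plus TDP2 | Replicates: Singlicate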
NSD2 inh = NSD2 (human) methyltransferase inhibition. O96028. NSD2 peptide methylation, AlphaScreen, 120 min. 310,000 compounds, 0.54% hits. inhibition, % at 12.5 µM. AID 743445; in the data active = inhibition above about 50%
Target sequence (O96028 whole entry, looked up): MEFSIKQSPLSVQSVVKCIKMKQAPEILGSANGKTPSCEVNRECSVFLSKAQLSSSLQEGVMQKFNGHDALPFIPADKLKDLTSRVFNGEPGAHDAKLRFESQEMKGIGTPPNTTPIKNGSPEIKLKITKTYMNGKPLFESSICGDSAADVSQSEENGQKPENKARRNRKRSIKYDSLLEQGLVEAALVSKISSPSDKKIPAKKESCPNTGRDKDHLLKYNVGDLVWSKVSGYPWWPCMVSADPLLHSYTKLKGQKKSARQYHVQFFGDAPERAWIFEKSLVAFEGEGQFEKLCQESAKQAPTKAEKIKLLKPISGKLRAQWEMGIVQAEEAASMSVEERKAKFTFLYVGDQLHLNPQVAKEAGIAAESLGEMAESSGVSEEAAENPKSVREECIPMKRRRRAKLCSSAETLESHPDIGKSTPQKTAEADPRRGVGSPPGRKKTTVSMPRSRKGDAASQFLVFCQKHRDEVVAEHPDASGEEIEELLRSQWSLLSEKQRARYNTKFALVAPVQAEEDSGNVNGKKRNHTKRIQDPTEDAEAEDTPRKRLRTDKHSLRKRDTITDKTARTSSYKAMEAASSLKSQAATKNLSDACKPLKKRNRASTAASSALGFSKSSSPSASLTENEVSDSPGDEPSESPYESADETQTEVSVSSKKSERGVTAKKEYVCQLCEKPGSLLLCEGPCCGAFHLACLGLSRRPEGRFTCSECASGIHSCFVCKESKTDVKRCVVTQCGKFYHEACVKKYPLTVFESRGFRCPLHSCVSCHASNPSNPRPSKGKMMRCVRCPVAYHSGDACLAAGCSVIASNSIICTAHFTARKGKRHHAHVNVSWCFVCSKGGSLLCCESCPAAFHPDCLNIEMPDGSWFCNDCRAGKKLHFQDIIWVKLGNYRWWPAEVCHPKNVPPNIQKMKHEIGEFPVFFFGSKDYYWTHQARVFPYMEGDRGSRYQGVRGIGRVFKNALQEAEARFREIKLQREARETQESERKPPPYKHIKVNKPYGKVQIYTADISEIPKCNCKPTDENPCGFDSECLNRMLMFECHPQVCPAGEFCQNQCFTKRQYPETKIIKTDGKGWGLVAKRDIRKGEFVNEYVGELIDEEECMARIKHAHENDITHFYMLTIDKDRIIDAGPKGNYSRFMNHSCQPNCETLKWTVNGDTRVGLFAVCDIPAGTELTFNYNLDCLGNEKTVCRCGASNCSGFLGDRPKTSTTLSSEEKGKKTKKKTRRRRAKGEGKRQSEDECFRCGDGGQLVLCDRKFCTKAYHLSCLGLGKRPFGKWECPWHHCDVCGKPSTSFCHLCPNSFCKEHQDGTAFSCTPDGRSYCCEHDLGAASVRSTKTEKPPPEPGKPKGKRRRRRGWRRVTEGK
LEDGF integ inh = blocks HIV-1 LEDGF/p75-dependent DNA integration. TR-FRET IN-LEDGF/p75 DNA integration, Eu/Cy5. 370,000 compounds, 0.64% hits. AID 743269. inhibition, % at 3.7 µM;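 active = inhibition above the screen-wide mean plus 3 SD, cut at about 13% in these data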;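 also: signal is the Cy5 over europium emission ratio at 671 and 618 nm; 0% = plate median of compound wells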
* hit, by the source's call. The list is not random: actives were taken first. Their share in the collection is about 1.3%.

For C=CCn1cnc2c(c1=O)c1nc3ccccc3nc1n2N=Cc1cccc(OC)c1OC the results were UCH37 inh -14.
For COc1cc(/C=C2\S/C(=N/S(=O)(=O)c3ccc(C)cc3)NC2=O)c([N+](=O)[O-])cc1OC the results were UCH37 inh 20*, TDP2 absorb -3, NSD2 inh 28 and LEDGF integ inh 2.
Screening Cc1ccccc1NC(=O)NC1(C(=O)NCCCN2CCOCC2)CCCCC1 returned UCH37 inh 35*, TDP2 absorb -6, NSD2 inh -3 and LEDGF integ inh 0.
For O=c1[nH]c(/C=C\c2ccc(O)c(Cl)c2)nc(O)c1[N+](=O)[O-] the results were UCH37 inh 21*, CASP6 VEID inh 32, TDP2 absorb -8, NSD2 inh 2 and LEDGF integ inh -2.
Screening CN(C)/C=N/S(=O)(=O)c1cccn1-c1ncc(C(F)(F)F)cc1Cl returned CASP6 VEID inh 0, TDP2 absorb 7, NSD2 inh -3 and LEDGF integ inh 0.
CO/N=C/c1ccc(Oc2ccc([N+](=O)[O-])cc2[N+](=O)[O-])c(OC)c1 was read as TDP2 absorb 0, NSD2 inh 7 and LEDGF integ inh -2.
CC(=O)c1ccc(S(=O)(=O)Nc2c(C)nn(C)c2C)cc1 was read as UCH37 inh 0, CASP6 VEID inh 43*, TDP2 absorb -1, NSD2 inh 10 and LEDGF integ inh -9.
`CCOc1ccc(NC(=O)CN(C)C(=O)c2cc(C)nc3ccccc23)cc1OCC` gave UCH37 inh -1, CASP6 VEID inh 37*, TDP2 absorb 3, NSD2 inh 1 and LEDGF integ inh 1.
For N#CC1=C(N)OC2=C(C(=O)CC(c3ccco3)C2)C1c1ccc(OCc2c(F)cccc2Cl)cc1 (configuration not stated) the results were UCH37 inh 32*, TDP2 absorb 6, NSD2 inh 0 and LEDGF integ inh 4.
Screening COc1cc(-c2c(C#N)c(N)nc3[nH]c(=S)[nH]c(=O)c23)ccc1O returned UCH37 inh 23*, CASP6 VEID inh 4, TDP2 absorb -11, NSD2 inh -2 and LEDGF integ inh -2.
Screening N#Cc1c(SCC(=O)Nc2ccc(C(F)(F)F)cc2)sc2c(O)cc(=O)[nH]c12 returned UCH37 inh 3, CASP6 VEID inh 41*, TDP2 absorb 3 and LEDGF integ inh 4.
Screening COc1cccc(C=NN=C(N)c2nonc2N)c1O returned UCH37 inh 4.
For COc1ccc(/C=C2/SC(=S)N(CCC(=O)O)C2=O)cc1 the results were UCH37 inh 9, TDP2 absorb -9, NSD2 inh 5 and LEDGF integ inh -1.
`COCCn1c(SCCN2CCOCC2)nc2c1c(=O)[nH]c(=O)n2C` gave UCH37 inh 2, CASP6 VEID inh 36*, TDP2 absorb 7 and LEDGF integ inh 3.
`CCOc1ccc2ccccc2c1C=NNC(=O)c1ccc(C)nc1` gave UCH37 inh -12.
O=C(O)CN1C(=O)C=CC1=O was read as CASP6 VEID inh 36*, TDP2 absorb -9, NSD2 inh 0 and LEDGF integ inh 5.
For O=C(N/N=C/c1ccccn1)c1ccncc1 the results were CASP6 VEID inh 1, TDP2 absorb -5, NSD2 inh -4 and LEDGF integ inh 0.
`COc1cc(C=NNc2nc3ccccc3s2)cc([N+](=O)[O-])c1O` gave UCH37 inh 22*.
Screening CCCCCCCCCc1conc1C(=O)CP(=O)(OC)OC returned CASP6 VEID inh 1, TDP2 absorb -5, NSD2 inh -2 and LEDGF integ inh 3.
`COc1ccc(CC(=O)Oc2ccc(C)cc2Br)cc1OC` gave UCH37 inh 1, CASP6 VEID inh 0, TDP2 absorb -12, NSD2 inh 11 and LEDGF integ inh 14*.
`COC(=O)C[C@@H]1CC[C@H]2[C@H](COc3ccc(NC(=O)c4cnccn4)cc3C(=O)N2C)O1` gave CASP6 VEID inh -2.
`CC(=NNC(=O)CNc1ccc(Cl)cc1C)c1ccc(C)cc1` gave UCH37 inh 34*.
`OC(CN1CCN(c2ccccc2)CC1)c1c[nH]c2ccccc12` (configuration not stated) gave UCH37 inh 24*, TDP2 absorb 7 and LEDGF integ inh -3.
`CC1(C)CC(=O)C2=C(C1)N=c1sc(=Cc3ccc(F)c(F)c3)c(=O)n1C2c1ccc(F)cc1` (configuration not stated) gave UCH37 inh 1.
Screening CCS(=O)(=O)c1nc(S(=O)(=O)c2ccc(Cl)cc2)c(N2CCOCC2)s1 returned UCH37 inh 5, CASP6 VEID inh 38*, TDP2 absorb 17, NSD2 inh -1 and LEDGF integ inh -2.
`Cc1ccc(NC(=O)c2cc(S(=O)(=O)NCC3CCCO3)ccc2F)cc1` (configuration not stated) gave CASP6 VEID inh 43*, TDP2 absorb -2, NSD2 inh 1 and LEDGF integ inh 1.
`O=C1CC(=O)NC(SCC(=O)Nc2ccccc2[N+](=O)[O-])=N1` gave UCH37 inh 10, CASP6 VEID inh 41*, TDP2 absorb 18 and LEDGF integ inh 8.
For Cc1c(CCC(=O)O)c(=O)oc2c(C)c(OCc3cc4c(cc3Cl)OCO4)ccc12 the results were UCH37 inh -2, CASP6 VEID inh 43*, TDP2 absorb 5, NSD2 inh -3 and LEDGF integ inh 1.
For O=C(/C=C/c1ccccc1)NNC1=NS(=O)(=O)c2ccccc21 the results were UCH37 inh 23*, CASP6 VEID inh 1, TDP2 absorb -3, NSD2 inh -11 and LEDGF integ inh -5.
For O=C(CSc1nc2ccccc2c(=O)[nH]1)Nc1ccc(C(=O)O)cc1 the results were UCH37 inh 4, CASP6 VEID inh 37*, TDP2 absorb 7, NSD2 inh 3 and LEDGF integ inh 1.
CC(C)(C=O)C1=CC(=O)c2ccccc2C1=O was read as UCH37 inh -59, CASP6 VEID inh 35, TDP2 absorb 24, NSD2 inh 92* and LEDGF integ inh 13.
Screening COc1ccccc1NC(=O)CC(C)=NNC(=O)COc1c(Br)cc(Br)cc1OC returned UCH37 inh 3.
For O=c1c2ccccc2nc(SCc2ccccc2F)n1C1CCCC1 the results were UCH37 inh 3, CASP6 VEID inh 38*, TDP2 absorb 6, NSD2 inh 2 and LEDGF integ inh 0.
`O=C(Nc1nc(-c2ccco2)c(-c2ccco2)s1)c1cnccn1` gave CASP6 VEID inh 17, TDP2 absorb 3, NSD2 inh 2 and LEDGF integ inh 48*.
